{"data": "Measurements collected from several papers", "Maoa": "Amine oxidase [flavin-containing] A (Maoa, Rattus norvegicus, UniProt P21396)", "AMY2": "Pancreatic alpha-amylase (AMY2, Sus scrofa, UniProt P00690)", "SIRT2": "NAD-dependent protein deacetylase sirtuin-2 (SIRT2, Homo sapiens, UniProt Q8IXJ6)", "HSD11B2": "11-beta-hydroxysteroid dehydrogenase type 2 (HSD11B2, Homo sapiens, UniProt P80365)", "Hydroxyacylglutathione hydrolase, mitochondrial": "Hydroxyacylglutathione hydrolase, mitochondrial (Homo sapiens, UniProt Q16775)", "note": "Lines come from different studies, so protocols differ."}
{"SMILES": "Oc1cccc(Nc2nc(-c3ccc(F)cc3F)cs2)c1", "target": "Maoa", "assay": "cell-free assay", "conditions": "10 µM", "inhibition [%]": 14.4}
{"SMILES": "Cc1noc(NS(=O)(=O)c2ccc(N=NN(O)c3ccccc3)cc2)c1C", "target": "AMY2", "assay": "enzyme activity, inhibitor", "conditions": "300 µg/mL", "inhibition [%]": 73.7}
{"SMILES": "CCCCCCCCCCCCNC(=S)NCCCC[C@H](NC(=O)OCc1ccccc1)C(=O)N[C@@H](Cc1c[nH]c2ccccc12)C(=O)N[C@@H](CC(N)=O)C(N)=O", "target": "SIRT2", "assay": "enzyme activity, inhibitor", "conditions": "100 µM", "inhibition [%]": 16}
{"SMILES": "COc1cc(C=Cc2cc(-c3ccc(N(C)C)cc3)nc(O)n2)ccc1O", "target": "AMY2", "assay": "enzyme activity, inhibitor, absorbance", "conditions": "2.5 µg/mL", "inhibition [%]": 60}
{"SMILES": "CCC(C)(C)C(=O)O[C@H]1C[C@@H](C)C=C2C=C[C@H](C)[C@H](CC[C@@H]3C[C@@H](O)CC(=O)O3)[C@H]21", "target": "HSD11B2", "assay": "enzyme activity, inhibitor", "conditions": "20 µM, lysate", "inhibition [%]": "< 40"}
{"SMILES": "CC/C(=N\\NC(=O)NCc1cccc(O)c1)c1ccc(O)c(C)c1O", "target": "Fibroblast growth factor receptor 3 (FGFR3, Homo sapiens, UniProt P22607, V555L)", "assay": "enzyme activity, inhibitor", "conditions": "0.1 µM", "inhibition [%]": -0.1}
{"SMILES": "CN(O)N=Nc1ccc(S(=O)(=O)Nc2nccs2)cc1", "target": "AMY2", "assay": "enzyme activity, inhibitor", "conditions": "60 µg/mL", "inhibition [%]": 26.3}
{"SMILES": "COc1cc(C=CC(=O)CC(c2ccc(N(C)C)cc2)n2ccnc2)ccc1O (centres unmarked)", "target": "AMY2", "assay": "enzyme activity, inhibitor, absorbance", "conditions": "5 µg/mL", "inhibition [%]": 77}
{"SMILES": "Cc1cccc(N(O)N=Nc2ccc(S(=O)(=O)Nc3onc(C)c3C)cc2)c1", "target": "AMY2", "assay": "enzyme activity, inhibitor", "conditions": "240 µg/mL", "inhibition [%]": 52.6}
{"SMILES": "c1ccc(CN(CCN(Cc2ccccn2)Cc2ccccn2)Cc2ccccn2)nc1", "target": "Hydroxyacylglutathione hydrolase, mitochondrial", "assay": "cell-free assay", "conditions": "100 µM", "inhibition [%]": 47.6}
{"SMILES": "CCCC(=S)NCCCC[C@H](NS(C)(=O)=O)C(=O)N[C@H](C)C(=O)N[C@@H](CCCNC(=N)N)C(N)=O", "target": "SIRT2", "assay": "enzyme activity, inhibitor", "conditions": "10 µM", "inhibition [%]": 31}
{"SMILES": "Cc1cc(NS(=O)(=O)c2ccc(N=NN(O)c3ccccc3)cc2)no1", "target": "AMY2", "assay": "enzyme activity, inhibitor", "conditions": "180 µg/mL", "inhibition [%]": 52.6}
{"SMILES": "O=C1CC(CCNC(=S)NCCCC[C@H](NS(=O)(=O)c2cccc(F)c2)C(=O)N[C@@H](Cc2c[nH]c3ccccc23)C(=O)NC2CCC2)=NO1", "target": "SIRT2", "assay": "enzyme activity, inhibitor", "conditions": "10 µM", "inhibition [%]": 9}
{"SMILES": "C=C(CC)C(=O)c1ccc(OCC(=O)O)c(Cl)c1Cl", "target": "HSD11B2", "assay": "enzyme activity, inhibitor", "conditions": "20 µM, lysate", "inhibition [%]": "< 40"}
{"SMILES": "CCCCNC(=S)NCCCC[C@H](NS(=O)(=O)c1cccc(F)c1)C(=O)N[C@@H](Cc1c[nH]c2ccccc12)C(=O)NC1CCC1", "target": "SIRT2", "assay": "enzyme activity, inhibitor", "conditions": "1 µM", "inhibition [%]": 32}
{"SMILES": "CCCN(O)N=Nc1ccc(S(=O)(=O)Nc2cc(C)on2)cc1", "target": "AMY2", "assay": "enzyme activity, inhibitor", "conditions": "240 µg/mL", "inhibition [%]": 57.9}
{"SMILES": "CN1CC(Oc2cnc(C#N)cc2-c2ccn3nc(NC(=O)C4CC4)cc3c2)C1", "target": "Receptor-interacting serine/threonine-protein kinase 1 (RIPK1, Homo sapiens, UniProt Q13546)", "assay": "enzyme activity, inhibitor", "conditions": "1 µM", "inhibition [%]": -4}
{"SMILES": "C[C@H]1O[C@H](O[C@H]2[C@H](O)[C@@H](O)[C@@H](O[C@H]3[C@H](O)[C@@H](O)C(O)O[C@@H]3CO)O[C@@H]2CO)[C@H](O)[C@@H](O)[C@@H]1N[C@H]1C=C(CO)[C@@H](O)[C@H](O)[C@H]1O (some centres unmarked)", "target": "AMY2", "assay": "enzyme activity, inhibitor", "conditions": "150 µg/mL", "inhibition [%]": 84.7}
{"SMILES": "Cn1c(CNC(=S)NCCCC[C@H](NS(=O)(=O)c2cccc(F)c2)C(=O)N[C@@H](Cc2c[nH]c3ccccc23)C(=O)NC2CCC2)n[nH]c1=S", "target": "SIRT2", "assay": "enzyme activity, inhibitor", "conditions": "30 µM", "inhibition [%]": 43}
{"SMILES": "COc1cc(NC(C)=O)c(Cl)cc1C(=O)Nc1nccs1", "target": "Maoa", "assay": "cell-free assay", "conditions": "10 µM", "inhibition [%]": 14.4}
{"SMILES": "COc1cc(C=CC(=O)CC(c2ccc([N+](=O)[O-])cc2)n2ccnc2)ccc1O (centres unmarked)", "target": "AMY2", "assay": "enzyme activity, inhibitor, absorbance", "conditions": "10 µg/mL", "inhibition [%]": 87.6}
{"SMILES": "Cc1ccc(N(O)N=Nc2ccc(S(=O)(=O)Nc3onc(C)c3C)cc2)cc1", "target": "AMY2", "assay": "enzyme activity, inhibitor", "conditions": "60 µg/mL", "inhibition [%]": 21.1}
{"SMILES": "CCOCCOCCNC(=S)NCCCC[C@H](NS(C)(=O)=O)C(=O)N[C@H](C)C(=O)N[C@@H](CCCNC(=N)N)C(N)=O", "target": "SIRT2", "assay": "enzyme activity, inhibitor", "conditions": "100 µM", "inhibition [%]": 16}
{"SMILES": "COc1cc(C=Cc2cc(-c3ccccc3)nc(O)n2)ccc1O", "target": "AMY2", "assay": "enzyme activity, inhibitor, absorbance", "conditions": "1.25 µg/mL", "inhibition [%]": 58.1}
{"SMILES": "CC(=S)NCCCC[C@H](NC(=O)OCc1ccccc1)C(=O)N[C@@H](Cc1c[nH]c2ccccc12)C(=O)N[C@@H](CCC(=O)O)C(N)=O", "target": "SIRT2", "assay": "enzyme activity, inhibitor", "conditions": "10 µM", "inhibition [%]": 39}
{"SMILES": "CC(C)c1c(C(=O)Nc2ccccc2)c(-c2ccccc2)c(-c2ccc(F)cc2)n1CC[C@@H](O)C[C@@H](O)CC(=O)O", "target": "HSD11B2", "assay": "enzyme activity, inhibitor", "conditions": "20 µM, lysate", "inhibition [%]": "< 40"}
{"SMILES": "CCCCCCCCCCCCCC(=O)NNCCC[C@H](NC(=O)OCc1ccccc1)C(=O)N[C@@H](Cc1c[nH]c2ccccc12)C(=O)NC(C)C", "target": "SIRT2", "assay": "enzyme activity, inhibitor", "conditions": "100 µM", "inhibition [%]": 19}
{"SMILES": "Cc1ccc(N(O)N=Nc2ccc(S(=O)(=O)Nc3cc(C)on3)cc2)cc1", "target": "AMY2", "assay": "enzyme activity, inhibitor", "conditions": "240 µg/mL", "inhibition [%]": 68.4}
{"SMILES": "O=C(O)CN1CCN(CC(=O)O)CCN(CC(=O)O)CC1", "target": "Hydroxyacylglutathione hydrolase, mitochondrial", "assay": "cell-free assay", "conditions": "500 µM", "inhibition [%]": 5.98}
